Assay results published in PMC2922024 (Neuroscience letters, 2010).
Positions of bridges follow the written chain, without caps; N, C: chain ends. Residues, ends and D or L forms follow the SMILES beside them.

B1: nerve growth factor (protein, UniProt P01139 122-241, looked up)
Beta-nerve growth factor: SSTHPVFHMGEFSVCDSVSVWVGDKTTATDIKGKEVTVLAEVNINNSVFRQYFFETKCRASNPVESGCRGIDSKHWNSYCTTTHTFVKALTTDEKQAAWRFIRIDTACVCVLSRKATRRG
modifications: Beta-nerve growth factor

How the values were obtained:
[1] = Free GsMTx4 in media with or without serum; assay type: in vitro ADME
PC12 cells = test: Neurite outgrowth from PC12 cells; assay type: cell-based, rat; settings: NGF 50 ng/ml alone, 48 h
Summary of the method: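 Rat PC12 cells were grown in high-glucose DMEM with 10% FBS, penicillin/streptomycin and 10 mM Hepes at 37 °C in 5% CO2. They were seeded at 4 × 10^4 per well, adhered overnight, then left untreated or given NGF (50 ng/ml final) for 48 h. Phase-contrast images were scored blinded: three random fields per well, at least 4 wells, fields of more than 10 cells, at least 250 cells per experiment. The percentage was calculated per image, and the longest neurite per bearing cell was averaged. Groups were compared by one-way ANOVA with Tukey–Kramer.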

Molecule | free concentration ([1]; culture media with 10% serum, mean (total) concentration 100 μM GsMTx4) | free drug concentration in media as share of the total ([1]; media with 10% serum) | length of the longest neurite per NBC (PC12 cells; untreated approximately 10 μm) | percentage of neurite bearing cells (PC12 cells; untreated ~1%)
CC(C)C[C@@H]1NC(=O)[C@@H](NC(=O)CN)CSSC[C@@H]2NC(=O)[C@@H]3CSSC[C@@H](C(=O)N[C@@H](CC(N)=O)C(=O)N[C@@H](Cc4ccccc4)C(=O)N[C@@H](CO)C(=O)N[C@@H](Cc4ccccc4)C(N)=O)NC(=O)[C@H](CC(C)C)NC(=O)[C@H](CCCCN)NC(=O)[C@H](Cc4ccccc4)NC(=O)[C@H](CC(C)C)NC(=O)[C@H](CCCCN)NC(=O)[C@H](CO)NC(=O)[C@H](CSSC[C@H](NC(=O)[C@H](CCCCN)NC(=O)[C@H](Cc4c[nH]c5ccccc45)NC(=O)[C@H](Cc4c[nH]c5ccccc45)NC(=O)[C@H](Cc4ccccc4)NC(=O)[C@H](CCC(=O)O)NC1=O)C(=O)N[C@@H](CC(N)=O)C(=O)N1CCC[C@H]1C(=O)N[C@@H](CC(N)=O)C(=O)N[C@@H](CC(=O)O)C(=O)N[C@@H](CC(=O)O)C(=O)N[C@@H](CCCCN)C(=O)N3)NC(=O)[C@H](CCCCN)NC(=O)[C@H](CC(C)C)NC(=O)[C@H](CCCCN)NC(=O)[C@@H]1CCCN1C(=O)[C@H](CCCNC(=N)N)NC2=O [GsMTx4] (H-GCLEFWWKCNPNDDKCCRPKLKCSKLFKLCNFSF-NH2; disulfide 2-17, 9-23, 16-30) | ~ 5 μM | about 5% | – | –
B1 | – | – | ~ 20 μm | ~ 20%
